Here are results for two substances from paper PMC11665275 (Organic & Biomolecular Chemistry, 2024).

Square brackets hold non-standard residues; d marks the D form. Ends that are not written are not given here. Orn = NCCC[C@H](N)C(=O)O; Dab = NCC[C@H](N)C(=O)O; Dap = NC[C@H](N)C(=O)O

The data set in a line: Circular dichroism. The format is physicochemical. Particulars: CD, PBS pH 7.4 (aqueous), 200 μM peptide, 25 °C, from MRE at 222 nm. In a few lines: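 Spectra taken at 25 °C in PBS (137 mM NaCl, 2.7 mM KCl, 10 mM Na2HPO4, 1.8 mM KH2PO4, pH 7.4) with 200 μM peptide in a 0.1 cm quartz cuvette. Scanned 195–260 nm at 5 nm min−1, 0.50 nm bandwidth, 16 s integration. A single scan was solvent-corrected and converted to MRE. Helicity was calculated using the number of residues in the potential helical region and an empirical end-effect correction.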

On to AMRL[Orn]KFF[Dap]DFILQRKK [5_3–9_1], for which the “% Helicity in PBS (value in parentheses)” value is given as 0.1%.

As to AMRL[Dab]KFF[Dab]DFILQRKK [5_2–9_2], the “% Helicity in PBS (value in parentheses)” value amounted to 0.9%.
